ChEMBL document CHEMBL4014346, “Lead Optimization Generates CYP11B1 Inhibitors of Pyridylmethyl Isoxazole Type with Improved Pharmacological Profile for the Treatment of Cushing's Disease” (J Med Chem, 2017)
pIC50: −log10 of the molar value.

Experiments:
CYP1A2 = target: T1, CYP1A2 (Homo sapiens, UniProt P05177); assay: Inhibition of recombinant human CYP1A2 expressed in baculovirus infected insect cell microsomes at 1 uM relative to control; assay type: ADME
T1 sequence (P05177 whole entry): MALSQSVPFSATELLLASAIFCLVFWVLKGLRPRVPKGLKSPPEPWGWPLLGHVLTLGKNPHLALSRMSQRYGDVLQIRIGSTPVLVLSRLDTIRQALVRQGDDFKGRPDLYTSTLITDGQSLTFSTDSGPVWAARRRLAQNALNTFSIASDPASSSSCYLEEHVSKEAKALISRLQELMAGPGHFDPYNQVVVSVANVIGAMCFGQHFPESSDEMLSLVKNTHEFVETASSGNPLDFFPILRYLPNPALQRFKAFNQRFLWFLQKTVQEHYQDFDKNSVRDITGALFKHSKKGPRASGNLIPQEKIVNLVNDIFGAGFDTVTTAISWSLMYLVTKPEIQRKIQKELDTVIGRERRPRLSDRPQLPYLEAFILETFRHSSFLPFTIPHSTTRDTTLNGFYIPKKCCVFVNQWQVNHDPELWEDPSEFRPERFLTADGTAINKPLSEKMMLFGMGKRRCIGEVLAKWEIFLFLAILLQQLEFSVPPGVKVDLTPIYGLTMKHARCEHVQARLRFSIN
Procedure, shortened: (§1)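 Recombinant human CYP1A2, 2B6, 2C9, 2C19, 2D6 and 3A4 in baculovirus-infected insect-cell microsomes, assayed per kit instructions; test compound at 1 µM, percent inhibition.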

[1] = target: T2, Cytochrome P450 11B1, mitochondrial (Homo sapiens, UniProt P15538); assay: Inhibition of human CYP11B1 expressed in hamster V79MZ cells using [1,2-3H]-11-deoxycorticosterone as substrate after 6 hrs by HPLC analysis; assay type: cell-based
T2 sequence (P15538 whole entry): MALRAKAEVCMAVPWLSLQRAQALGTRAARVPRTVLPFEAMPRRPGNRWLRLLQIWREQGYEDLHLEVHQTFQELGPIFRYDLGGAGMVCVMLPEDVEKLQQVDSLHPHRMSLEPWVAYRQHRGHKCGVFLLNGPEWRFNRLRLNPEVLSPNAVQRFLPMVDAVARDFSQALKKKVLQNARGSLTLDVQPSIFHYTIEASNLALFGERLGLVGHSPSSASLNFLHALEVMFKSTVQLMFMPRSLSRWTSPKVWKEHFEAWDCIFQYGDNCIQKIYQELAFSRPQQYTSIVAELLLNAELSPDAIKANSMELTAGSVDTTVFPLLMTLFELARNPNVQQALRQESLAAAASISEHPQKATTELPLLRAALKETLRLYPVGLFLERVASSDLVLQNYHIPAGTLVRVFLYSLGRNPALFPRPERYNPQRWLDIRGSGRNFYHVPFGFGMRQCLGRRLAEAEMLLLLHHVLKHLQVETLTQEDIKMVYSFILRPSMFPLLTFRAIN
Procedure, shortened: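 V79MZ cells expressing recombinant human CYP11B1 or CYP11B2, or rat CYP11B1, incubated with [1,2-³H]-11-deoxycorticosterone (100 nM) and inhibitor over a range of concentrations; ketoconazole as reference.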

[2] = Half life in rat liver S9 fractions at 1 uM in presence of NADPH/UDPGA by LC-MS/MS analysis; assay type: ADME, tissue-based
Procedure, shortened: (§2)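 Samples taken at 0, 5, 15 and 60 min, stopped with cold acetonitrile containing internal standard. Remaining parent measured by LC-MS/MS.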

[3] = Plasma concentration in Sprague-Dawley rat at 100 mg/kg, po administered as single dose after 1 hr by HPLC-MS/MS analysis; assay type: ADME, organism-based
Procedure, shortened: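 One female Sprague-Dawley rat dosed orally with a suspension in 0.5% porcine gelatin/5% mannitol in water, under 2% isoflurane. Tail-vein blood in citrate; plasma precipitated with acetonitrile containing diphenhydramine internal standard and quantified by HPLC-MS/MS.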

CYP17A1 = target: T3, CYP17A1 (Homo sapiens, UniProt P05093); assay: Inhibition of human CYP17A1 expressed in Escherichia coli membranes at 2 uM using [3H]-progesterone as substrate after 30 mins in presence of NADPH by HPLC analysis relative to control; assay type: ADME, cell membranes; details: Escherichia coli membranes expressing human CYP17A1, probe [3H]-progesterone
T3 sequence (P05093 whole entry): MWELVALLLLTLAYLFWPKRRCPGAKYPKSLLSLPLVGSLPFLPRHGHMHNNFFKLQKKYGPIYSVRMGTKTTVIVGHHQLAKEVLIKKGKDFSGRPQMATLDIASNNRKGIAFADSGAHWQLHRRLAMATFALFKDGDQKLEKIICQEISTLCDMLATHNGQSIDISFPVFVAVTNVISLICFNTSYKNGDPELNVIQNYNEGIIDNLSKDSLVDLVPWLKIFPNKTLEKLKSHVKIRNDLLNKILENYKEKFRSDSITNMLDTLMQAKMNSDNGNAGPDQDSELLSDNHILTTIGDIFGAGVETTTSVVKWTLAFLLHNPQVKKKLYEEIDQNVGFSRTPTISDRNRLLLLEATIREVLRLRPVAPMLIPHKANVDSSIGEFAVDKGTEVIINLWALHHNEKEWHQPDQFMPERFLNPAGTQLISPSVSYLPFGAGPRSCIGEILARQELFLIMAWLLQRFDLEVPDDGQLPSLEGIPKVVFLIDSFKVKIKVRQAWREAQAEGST
Procedure, shortened: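 Human CYP17A1 expressed in E. coli; [³H]-progesterone (25 µM) as substrate with NADPH cofactor; test compounds at 2 µM; abiraterone and ketoconazole as references.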

CYP19A1 = target: T4, CYP19A1 (Homo sapiens, UniProt P11511); assay: Inhibition of human placental microsomal CYP19A1 at 2 uM using [1beta-3H]-androstenedione as substrate after 20 mins in presence of NADPH by scintillation spectrometric method relative to control; assay type: ADME; details: placental microsomes, probe [1beta-3H]-androstenedione
T4 sequence (P11511 whole entry): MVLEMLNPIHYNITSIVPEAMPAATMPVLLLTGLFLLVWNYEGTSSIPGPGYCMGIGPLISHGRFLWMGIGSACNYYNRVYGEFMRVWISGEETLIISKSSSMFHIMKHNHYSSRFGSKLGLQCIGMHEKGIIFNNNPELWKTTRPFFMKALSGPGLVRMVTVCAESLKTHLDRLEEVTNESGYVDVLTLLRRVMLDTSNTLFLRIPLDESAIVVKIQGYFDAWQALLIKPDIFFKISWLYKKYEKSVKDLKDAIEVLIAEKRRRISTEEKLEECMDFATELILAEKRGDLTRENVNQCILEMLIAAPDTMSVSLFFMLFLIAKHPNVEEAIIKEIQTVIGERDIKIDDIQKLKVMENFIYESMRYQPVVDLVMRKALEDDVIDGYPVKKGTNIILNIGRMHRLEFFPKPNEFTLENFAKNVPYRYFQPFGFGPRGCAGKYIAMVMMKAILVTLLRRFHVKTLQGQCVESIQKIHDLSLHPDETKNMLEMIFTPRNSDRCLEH
Procedure, shortened: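 Human placental microsomal CYP19A1; [1β-³H]androstenedione (500 nM) as substrate; test compounds at 2 µM; fadrozole and aminoglutethimide as references.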

[4] = Half life in human liver S9 fractions at 1 uM in presence of NADPH/UDPGA by LC-MS/MS analysis; assay type: ADME; procedure, shortened: as §2
CYP2C19 = CYP2C19 (Homo sapiens, UniProt P33261); assay: Inhibition of recombinant human CYP2C19 expressed in baculovirus infected insect cell microsomes at 1 uM relative to control; assay type: ADME; procedure, shortened: as §1
Chain of CYP2C19 (P33261 whole entry): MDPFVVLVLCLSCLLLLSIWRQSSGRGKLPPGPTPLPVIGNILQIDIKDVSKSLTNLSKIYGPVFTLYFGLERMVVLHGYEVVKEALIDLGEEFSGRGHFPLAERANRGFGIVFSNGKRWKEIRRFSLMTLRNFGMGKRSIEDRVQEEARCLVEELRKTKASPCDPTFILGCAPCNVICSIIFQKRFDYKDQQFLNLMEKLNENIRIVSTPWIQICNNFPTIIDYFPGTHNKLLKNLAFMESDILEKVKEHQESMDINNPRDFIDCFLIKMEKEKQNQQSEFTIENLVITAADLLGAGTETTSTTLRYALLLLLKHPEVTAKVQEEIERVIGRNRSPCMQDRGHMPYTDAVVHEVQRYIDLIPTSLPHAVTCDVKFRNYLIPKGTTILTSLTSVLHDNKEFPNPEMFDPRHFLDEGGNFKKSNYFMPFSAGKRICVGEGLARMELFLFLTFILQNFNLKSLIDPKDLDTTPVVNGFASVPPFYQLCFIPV

Row | inhibition at 1 µM (CYP1A2) | pIC50 [1] | half-life at 1 µM [2] | concentration at 1 h [3] | inhibition at 0.5 h, 2 µM (CYP17A1) | inhibition at 20 min, 2 µM (CYP19A1) | half-life at 1 µM [4] | inhibition at 1 µM (CYP2C19) | SMILES
1 | 54% | 8.30 | 30 min | 2.5 µM | ≤ 9% | ≤ 9% | 145 min | 8% | Cc1cncc(Cc2cc(-c3ccccc3)no2)c1
2 | 23% | 8.70 | 23 min | 19.7 µM | ≤ 9% | ≤ 9% | 125 min | 17% | COc1cncc(Cc2cc(-c3ccccc3)no2)c1
